pIC50: −log10 of the molar value. Where only a bound is given, the exact number is not on record here.

One experiment has as its system Rattus norvegicus. Nature of the experiment: Dose required to reduce serum cholesterol by 50% relative to OVX controls was determined (in vivo). In kind it is functional.
Conditions: not given
The method, boiled down:
(§1)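 OVX Sprague–Dawley rats (75 days old), 5–6 per group, dosed once daily by oral gavage for 4 consecutive days, starting 14 days after ovariectomy. Vehicle was 20% β-hydroxycyclodextrin at 1 mL/kg, or 1.5% carboxymethylcellulose in some cases. Rats were fasted after the last dose and bled by cardiac puncture next morning.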
A word on the ED50: it is the dose at which the effect has come halfway, by size or by number of responders. As for `CC(C)c1sc2cc(O)ccc2c1C(=O)c1ccc(OCCN2CCCCC2)cc1`, the ED50 was > 10 mg/kg.
On to `Cl.O=C(c1ccc(OCCN2CCCCC2)cc1)c1c(-c2ccc(Cl)cc2)sc2cc(O)ccc12`, for which the ED50 was determined as 0.3 mg/kg.
`Cc1sc2cc(O)ccc2c1C(=O)c1ccc(OCCN2CCCCC2)cc1` gave an ED50 of 1.8 mg/kg.
With `COc1ccc(-c2sc3cc(OC)ccc3c2C(=O)c2ccc(OCCN3CCCCC3)cc2)cc1.Cl`, the ED50 was < 0.1 mg/kg.
The compound `O=C(c1ccc(OCCN2CCCCC2)cc1)c1c(-c2ccncc2)sc2cc(O)ccc12` returned an ED50 of 14.6 mg/kg.
Still for that read-out and setting: with `CCCCc1ccc(-c2sc3cc(O)ccc3c2C(=O)c2ccc(OCCN3CCCCC3)cc2)cc1` the figure was 2.3 mg/kg.
For the compound `COc1ccc2c(C(=O)c3ccc(OCCN4CCCCC4)cc3)c(-c3ccc(O)cc3)sc2c1`, the ED50 was < 0.1 mg/kg.
Still for that read-out and setting: under `O=C(c1ccc(OCCN2CCCCC2)cc1)c1c(C2CCCCC2)sc2cc(O)ccc12` stands 2.1 mg/kg.

For the next experiment, the system named is Rattus norvegicus. Nature of the experiment: Percent decrease in serum cholesterol relative to OVX control at 0.1 mg/kg in rat was determined (in vivo). In kind it is functional.
Conditions: not given
The method, boiled down:
as §1
For `Cl.O=C(c1ccc(OCCN2CCCCC2)cc1)c1c(-c2ccc(Cl)cc2)sc2cc(O)ccc12`, the Decrease came to 32.3%.
Turning to `COc1ccc(-c2sc3cc(OC)ccc3c2C(=O)c2ccc(OCCN3CCCCC3)cc2)cc1.Cl`, the Decrease came out at 62.2%.
Regarding `CCCCc1ccc(-c2sc3cc(O)ccc3c2C(=O)c2ccc(OCCN3CCCCC3)cc2)cc1`, the Decrease turned out to be 21.3%.
In the case of `COc1ccc2c(C(=O)c3ccc(OCCN4CCCCC4)cc3)c(-c3ccc(O)cc3)sc2c1`, the Decrease was determined as 54.8%.

In a further experiment the test system is Rattus norvegicus. In words: Percent decrease in serum cholesterol relative to OVX control at 0.1 mg/kg in rats. In kind it is functional.
Conditions: not given
The method, boiled down:
as §1
As to `CCc1sc2cc(O)ccc2c1C(=O)c1ccc(OCCN2CCCCC2)cc1`, the Decrease stood at 4.4%.
Still for that read-out and setting: with `CC(C)c1sc2cc(O)ccc2c1C(=O)c1ccc(OCCN2CCCCC2)cc1` the figure was 12.4%.
On the same count and under the same terms, under `Cc1sc2cc(O)ccc2c1C(=O)c1ccc(OCCN2CCCCC2)cc1` stands 8.3%; under `O=C(c1ccc(OCCN2CCCCC2)cc1)c1c(-c2ccncc2)sc2cc(O)ccc12`, 7.2%; under `O=C(c1ccc(OCCN2CCCCC2)cc1)c1c(C2CCCCC2)sc2cc(O)ccc12`, -0.1%.

The next experiment deals with Rattus norvegicus. In words: Percent decrease in serum cholesterol relative to OVX control at 1 mg/kg in rat. It is filed as functional.
Conditions: not given
The procedure, abridged:
as §1
As to `Cl.O=C(c1ccc(OCCN2CCCCC2)cc1)c1c(-c2ccc(Cl)cc2)sc2cc(O)ccc12`, the Decrease is recorded as 69.9%.
In the case of `COc1ccc(-c2sc3cc(OC)ccc3c2C(=O)c2ccc(OCCN3CCCCC3)cc2)cc1.Cl`, the Decrease is 78%.
For `CCCCc1ccc(-c2sc3cc(O)ccc3c2C(=O)c2ccc(OCCN3CCCCC3)cc2)cc1`, the Decrease was 14.5%.
Same read-out and setting: under `COc1ccc2c(C(=O)c3ccc(OCCN4CCCCC4)cc3)c(-c3ccc(O)cc3)sc2c1` stands 64.5%.

A further experiment deals with Rattus norvegicus. Nature of the experiment: Percent decrease in serum cholesterol relative to OVX control at 1.0 mg/kg in rats. In kind it is functional.
Conditions: not given
The method, boiled down:
as §1
Take `CCc1sc2cc(O)ccc2c1C(=O)c1ccc(OCCN2CCCCC2)cc1`: the Decrease was 26.5%.
For `NC(=O)c1ccc2c(C(=O)c3ccc(OCCN4CCCCC4)cc3)c(-c3ccc(O)cc3)sc2c1`, the Decrease is -14.9%.
With `CC(C)c1sc2cc(O)ccc2c1C(=O)c1ccc(OCCN2CCCCC2)cc1`, the Decrease is listed as 30.5%.
With `Cc1sc2cc(O)ccc2c1C(=O)c1ccc(OCCN2CCCCC2)cc1`, the Decrease came out at 53.8%.
`O=C(c1ccc(OCCN2CCCCC2)cc1)c1c(-c2ccncc2)sc2cc(O)ccc12`: the Decrease is reported as 24%.
Same read-out and setting: under `O=C(c1ccc(OCCN2CCCCC2)cc1)c1c(C2CCCCC2)sc2cc(O)ccc12` stands 52.9%.

In another experiment the test system is Rattus norvegicus. Nature of the experiment: Percent decrease in serum cholesterol relative to OVX control at 10 mg/kg in rat was determined (in vivo). It is filed as functional.
Conditions: not given
The method, boiled down: as §1
Turning to `CCc1sc2cc(O)ccc2c1C(=O)c1ccc(OCCN2CCCCC2)cc1`, the Decrease stood at 31.1%.
For `CC(C)c1sc2cc(O)ccc2c1C(=O)c1ccc(OCCN2CCCCC2)cc1`, the Decrease came out at 35%.
Regarding `Cl.O=C(c1ccc(OCCN2CCCCC2)cc1)c1c(-c2ccc(Cl)cc2)sc2cc(O)ccc12`, the Decrease is listed as 65%.
As to `Cc1sc2cc(O)ccc2c1C(=O)c1ccc(OCCN2CCCCC2)cc1`, the Decrease worked out at 62.9%.
In the case of `COc1ccc(-c2sc3cc(OC)ccc3c2C(=O)c2ccc(OCCN3CCCCC3)cc2)cc1.Cl`, the Decrease was 68.5%.
Consider `O=C(c1ccc(OCCN2CCCCC2)cc1)c1c(-c2ccncc2)sc2cc(O)ccc12`, for which the Decrease came out at 47.6%.
As to `CCCCc1ccc(-c2sc3cc(O)ccc3c2C(=O)c2ccc(OCCN3CCCCC3)cc2)cc1`, the Decrease is given as 72%.
Consider `COc1ccc2c(C(=O)c3ccc(OCCN4CCCCC4)cc3)c(-c3ccc(O)cc3)sc2c1`, for which the Decrease is given as 50%.
For the compound `O=C(c1ccc(OCCN2CCCCC2)cc1)c1c(C2CCCCC2)sc2cc(O)ccc12`, the Decrease came out at 61.7%.

Another experiment relates to Rattus norvegicus. Nature of the experiment: Minimum effective dose at which significant increase in uterine eosinophil peroxidase (EPO) activity in rat was determined (in vivo). It is filed as functional. The settings on record: read-out: MED.
In the case of `CCc1sc2cc(O)ccc2c1C(=O)c1ccc(OCCN2CCCCC2)cc1`, the minimal effective dose was > 10 mg/kg.
With `NC(=O)c1ccc2c(C(=O)c3ccc(OCCN4CCCCC4)cc3)c(-c3ccc(O)cc3)sc2c1`, the minimal effective dose was > 10 mg/kg.
For `CC(C)c1sc2cc(O)ccc2c1C(=O)c1ccc(OCCN2CCCCC2)cc1`, the minimal effective dose is > 10 mg/kg.
On to `Cl.O=C(c1ccc(OCCN2CCCCC2)cc1)c1c(-c2ccc(Cl)cc2)sc2cc(O)ccc12`, for which the minimal effective dose was > 10 mg/kg.
Turning to `Cc1sc2cc(O)ccc2c1C(=O)c1ccc(OCCN2CCCCC2)cc1`, the minimal effective dose is > 10 mg/kg.
Still for that read-out and setting: under `COc1ccc(-c2sc3cc(OC)ccc3c2C(=O)c2ccc(OCCN3CCCCC3)cc2)cc1.Cl` stands > 10 mg/kg; under `O=C(c1ccc(OCCN2CCCCC2)cc1)c1c(-c2ccncc2)sc2cc(O)ccc12`, > 10 mg/kg.
With `CCCCc1ccc(-c2sc3cc(O)ccc3c2C(=O)c2ccc(OCCN3CCCCC3)cc2)cc1`, the minimal effective dose is 10 mg/kg.
On the same count and under the same terms, under `COc1ccc2c(C(=O)c3ccc(OCCN4CCCCC4)cc3)c(-c3ccc(O)cc3)sc2c1` stands > 10 mg/kg.
As for `O=C(c1ccc(OCCN2CCCCC2)cc1)c1c(C2CCCCC2)sc2cc(O)ccc12`, the minimal effective dose is > 10 mg/kg.

For a further experiment, the system named is Rattus norvegicus. In words: Minimum effective dose at which significant increase in uterine weight/body weight in rat was determined (in vivo). The settings on record: read-out: MED. In kind it is functional. The procedure, abridged: (§2)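 In 75-day OVX Sprague–Dawley rats dosed orally for 4 days, beginning 2 weeks post-ovariectomy with 5–6 rats per group, whole uteri were weighed the morning after fasting. MED is the lowest dose giving a significant (p≤0.05) rise in uterine weight/body weight, expressed as % increase over OVX controls ±SE.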
Turning to `CCc1sc2cc(O)ccc2c1C(=O)c1ccc(OCCN2CCCCC2)cc1`, the minimal effective dose came out at 10 mg/kg.
With `NC(=O)c1ccc2c(C(=O)c3ccc(OCCN4CCCCC4)cc3)c(-c3ccc(O)cc3)sc2c1`, the minimal effective dose is 10 mg/kg.
In the case of `CC(C)c1sc2cc(O)ccc2c1C(=O)c1ccc(OCCN2CCCCC2)cc1`, the minimal effective dose is > 10 mg/kg.
Regarding `Cl.O=C(c1ccc(OCCN2CCCCC2)cc1)c1c(-c2ccc(Cl)cc2)sc2cc(O)ccc12`, the minimal effective dose was determined as 0.1 mg/kg.
As to `Cc1sc2cc(O)ccc2c1C(=O)c1ccc(OCCN2CCCCC2)cc1`, the minimal effective dose is > 10 mg/kg.
Consider `COc1ccc(-c2sc3cc(OC)ccc3c2C(=O)c2ccc(OCCN3CCCCC3)cc2)cc1.Cl`, for which the minimal effective dose turned out to be 0.1 mg/kg.
In the case of `O=C(c1ccc(OCCN2CCCCC2)cc1)c1c(-c2ccncc2)sc2cc(O)ccc12`, the minimal effective dose came out at 1 mg/kg.
`CCCCc1ccc(-c2sc3cc(O)ccc3c2C(=O)c2ccc(OCCN3CCCCC3)cc2)cc1`: the minimal effective dose is > 10 mg/kg.
Take `COc1ccc2c(C(=O)c3ccc(OCCN4CCCCC4)cc3)c(-c3ccc(O)cc3)sc2c1`: the minimal effective dose amounted to 1 mg/kg.
With `O=C(c1ccc(OCCN2CCCCC2)cc1)c1c(C2CCCCC2)sc2cc(O)ccc12`, the minimal effective dose came out at 1 mg/kg.

In the next experiment the test system is Rattus norvegicus. In words: Eosinophil peroxidase activity expressed as Vmax was determined in rat (in vivo) Eosinophil peroxidase activity expressed as Vmax was determined in rat (in vivo). It is filed as functional. Also on record: unit not given here.
Conditions: not given
Compound `CCCCc1ccc(-c2sc3cc(O)ccc3c2C(=O)c2ccc(OCCN3CCCCC3)cc2)cc1` gave an Eosinophil peroxidase activity (Vmax) of 20.8.

In the next experiment the test system is Rattus norvegicus. In words: Minimum effective dose at which significant increase in uterine weight/body weight in rat was determined (in vivo); expressed as % increase relative to ovariectomized (OVX) controls. In kind it is functional.
Conditions: not given
The procedure, abridged: as §2
For the compound `CCc1sc2cc(O)ccc2c1C(=O)c1ccc(OCCN2CCCCC2)cc1`, the Increase is reported as 55.03%.
Still for that read-out and setting: under `NC(=O)c1ccc2c(C(=O)c3ccc(OCCN4CCCCC4)cc3)c(-c3ccc(O)cc3)sc2c1` stands 30.7%; under `Cl.O=C(c1ccc(OCCN2CCCCC2)cc1)c1c(-c2ccc(Cl)cc2)sc2cc(O)ccc12`, 56.5%.
`COc1ccc(-c2sc3cc(OC)ccc3c2C(=O)c2ccc(OCCN3CCCCC3)cc2)cc1.Cl` displayed an Increase of 57.3%.
`O=C(c1ccc(OCCN2CCCCC2)cc1)c1c(-c2ccncc2)sc2cc(O)ccc12` returned an Increase of 33.3%.
Regarding `COc1ccc2c(C(=O)c3ccc(OCCN4CCCCC4)cc3)c(-c3ccc(O)cc3)sc2c1`, the Increase amounted to 33.5%.
Consider `O=C(c1ccc(OCCN2CCCCC2)cc1)c1c(C2CCCCC2)sc2cc(O)ccc12`, for which the Increase is listed as 30.2%.

In a further experiment the target is Estrogen receptor (Homo sapiens, UniProt Q92731+P03372). The following applies: mcf7.
Usually pIC50 stands for the negative decadic logarithm of the IC50, by convention in mol/L. `NC(=O)c1ccc2c(C(=O)c3ccc(OCCN4CCCCC4)cc3)c(-c3ccc(O)cc3)sc2c1` had a pIC50 of 6.00.
Usually IC50 stands for the point on the concentration scale where inhibition reaches its midpoint. Consider `Cl.O=C(c1ccc(OCCN2CCCCC2)cc1)c1c(-c2ccc(Cl)cc2)sc2cc(O)ccc12`, for which the IC50 is 1 nM.
Consider `COc1ccc(-c2sc3cc(OC)ccc3c2C(=O)c2ccc(OCCN3CCCCC3)cc2)cc1.Cl`, for which the IC50 worked out at 300 nM.
The compound `O=C(c1ccc(OCCN2CCCCC2)cc1)c1c(-c2ccncc2)sc2cc(O)ccc12` showed an IC50 of 100 nM.
`CCCCc1ccc(-c2sc3cc(O)ccc3c2C(=O)c2ccc(OCCN3CCCCC3)cc2)cc1` showed an IC50 of 10 nM.
In turn, `COc1ccc2c(C(=O)c3ccc(OCCN4CCCCC4)cc3)c(-c3ccc(O)cc3)sc2c1` came in with an IC50 of 250 nM.

(Values after ChEMBL document CHEMBL1130160 (J Med Chem, 1997).)
